Source: PubChem BioAssay
This is a sample that favours compounds with a hit; in the whole collection about 2.3% have one here.
ASAP1 GAP inh = inhibitors of human ASAP1 ArfGAP activity. inhibition, % at 16.5 µM. AID 624377. ASAP1-stimulated ARF1 GTP hydrolysis, GDP FP detection. 360,000 tested, 0.19% active. Q9ULH1; in the data active = inhibition above about 25%;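 note: 0% = vehicle with enzyme and substrate and 100% = no enzyme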
Target sequence (Q9ULH1 325-724 limits assumed): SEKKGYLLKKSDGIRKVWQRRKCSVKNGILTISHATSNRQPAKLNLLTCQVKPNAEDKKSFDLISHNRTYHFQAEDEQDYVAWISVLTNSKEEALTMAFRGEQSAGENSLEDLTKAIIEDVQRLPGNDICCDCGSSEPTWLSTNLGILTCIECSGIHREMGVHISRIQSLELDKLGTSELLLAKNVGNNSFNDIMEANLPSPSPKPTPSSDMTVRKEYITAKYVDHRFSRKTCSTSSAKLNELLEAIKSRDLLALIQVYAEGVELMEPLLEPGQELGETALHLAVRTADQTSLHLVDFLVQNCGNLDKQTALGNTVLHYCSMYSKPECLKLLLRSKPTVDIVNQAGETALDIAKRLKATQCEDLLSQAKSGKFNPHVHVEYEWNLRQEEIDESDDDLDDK
Calb FLC = C. albicans growth modulation with fluconazole; growth inhibition, % (test concentration not listed); 300,000 tested, 0.57% active; AID 1979; C. albicans CaCi-2 + fluconazole, Alamar Blue growth, 48 h;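 active = growth inhibition above about 58% in most replicates, limit read from the data, passing the limit was not always enough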;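 note: all wells also contain fluconazole at 8 µg/ml as a sub-toxic cotreatment; 0% = median of DMSO wells and 100% = median of geldanamycin control wells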
SKKanGAS inh = SKKanGAS growth inhibition | S. pyogenes SKKanGAS, kanamycin growth, BacTiter-Glo, 6 h | 300,000 tested, 1.3% active | inhibition, % at 7.5 µM;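 active = mean replicate score, as percent of positive control median, at least 50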;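 note: strain carries kanamycin resistance gene driven by streptokinase promoter and grows in 40 µg/ml kanamycin; loss of luminescence reflects streptokinase promoter inhibition or plain growth inhibition; 0% = median of DMSO wells and 100% = positive control at its reference dose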
sPLA2-III inh = Blocks human group III sPLA2 activity; Q9NZ20; QFRET BODIPY PC-A2 liposome hydrolysis, fluorescence; inhibition, % at 12.2 µM; 370,000 tested, 0.56% active; AID 743126;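 active = inhibition above mean plus 3 SD of compounds lying within the high and low control bounds, cut at about 19% in these data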;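 note: 0% = median of test compound wells and 100% = no enzyme DMSO wells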
ARFGAP1 inhibitor = inhibits rat ARF GTPase activating protein 1. 360,000 tested, 0.26% active. inhibition, % at 16.5 µM. AID 651572. Arfgap1-stimulated ARF1 GTP hydrolysis, GDP FP detection;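 active = inhibition above a per-plate limit, mean inhibition of low control wells plus 3 SD, cut at about 25% in these data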;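 note: 0% = DMSO wells with enzyme and 100% = wells lacking Arfgap1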
Target sequence (Q62848 1-136 limits assumed): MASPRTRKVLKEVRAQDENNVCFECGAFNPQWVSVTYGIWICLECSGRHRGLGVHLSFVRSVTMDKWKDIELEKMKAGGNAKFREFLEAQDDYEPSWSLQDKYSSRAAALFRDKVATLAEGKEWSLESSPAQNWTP
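Material: truncated rat Arfgap1 GAP domain; Incubation: compound-enzyme preincubation 20 min, reaction 120 min, detection 60 min, 25 °C; Read-out: percent inhibition of Arfgap1-stimulated GTP hydrolysis; Technique: FP, GDP Alexa 633 tracer displaced from anti-GDP antibody, 620/688 nm; Controls: No-Arfgap1 wells (100%) versus DMSO full-reaction wells (0%); Replication: single well per compound.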
sPLA2 confirm = human GIII-sPLA2 inhibition, confirmation; shares compounds with sPLA2-III inh; recombinant hGIII-sPLA2, BODIPY PC-A2 QFRET fluorescence; inhibition, % at 12.2 µM; 2,000 tested, 34% active;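 active = mean inhibition across triplicates above the hit cutoff set in the earlier primary screen, cut at about 19% in these data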;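 note: 0% = enzyme with DMSO and 100% = DMSO wells lacking enzyme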
535nm interf = optically interferes with 535nm fluorescence in sPLA2 counter-screen | shares compounds with sPLA2-III inh | BODIPY FL product fluorescence interference, QFRET | inhibition, % at 12.2 µM | 2,000 tested, 8.5% active | AID 743282;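 active = average inhibition above the solvent-only control mean plus 3 SD, cut at about 6% in these data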;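 note: 0% = DMSO with substrate plus product and 100% = DMSO with substrate alone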
BODIPY interf DR = 535nm optical interference dose response, HGIII-sPLA2 counter-screen; 240 tested, under 10 active; AID 743455; shares compounds with sPLA2-III inh; BODIPY FL product fluorescence interference, cell-free; IC50, µM;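 active = IC50 at or below 10 µM; inactive = IC50 above 10 µM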
The depositor's hits bear a star; ? = inconclusive; · = not tested or not shown; ! = not confirmed by another sample.

SMILES | ASAP1 GAP inh | Calb FLC | SKKanGAS inh | sPLA2-III inh | ARFGAP1 inhibitor | sPLA2 confirm | 535nm interf | others
COc1cc(CNc2ccc3[nH]c(=O)[nH]c3c2)ccc1OCc1ccccc1C | 5.4 | 1.5 | 1.4 | -0.7 | 14.3 | · | ·
CCCCNC(=S)NNC(=O)c1nn(C)c(C)c1Cl | 0.9 | -24.0 | 1.5 | 23.3* | -5.5 | 20.6* | 0.0
O=S(=O)(/N=C(/Nc1cc(N2CCOCC2)ncn1)c1ccc(F)cc1)c1ccccc1 | -26.1 | -8.9 | -6.9 | 19.6*! | 10.2 | 3.7 | -5.7
Cc1nc2ccccc2c(=O)n1/N=C/c1ccccc1O | -19.0 | 3.0 | 12.2 | -4.4 | 3.5 | · | ·
COc1ccc(NS(=O)(=O)c2ccc(N3CCOCC3)c(NC(=O)c3ccc(F)cc3)c2)cc1 | -6.7 | 12.6 | -8.6 | -19.6 | 4.1 | · | ·
CCOC(=O)c1sc(=S)n(-c2ccc(OC)cc2)c1N | -0.7 | 1.6 | 9.6 | 24.9* | -4.5 | 14.6 | -1.0
CCS(=O)(=O)Nc1ccc2c(c1)C(=O)N(C)[C@@H]1CC[C@H](CC(=O)N3CCCCC3)O[C@H]1CO2 | · | · | · | 10.7 | · | · | ·
Cc1ccc(-c2cc(C(=O)NN=Cc3ccc(-c4ccccc4)cc3)[nH]n2)cc1C | · | · | · | 2.7 | · | · | ·
Cc1ccc(-n2c(=S)[nH]c3c(oc4ccccc43)c2=O)cc1 | -2.0 | 41.7 | -1.7 | 25.3* | 9.1 | 5.0 | -2.9
O=C(NNC(=S)Nc1ccc(Br)cc1)c1ccccc1Br | 9.1 | 64.7 | 6.9 | 34.9* | -3.2 | 26.4* | 8.2*
COc1ccc(NC(=S)NCc2ccc3c(c2)cc(C)n3C)cc1 | 4.9 | 6.2 | 6.6 | 22.4* | 19.5 | 2.4 | -1.7
O=C(NNC(=S)NC1CCCCC1)c1ccccc1Br | -2.9 | 57.7 | 2.2 | 21.3* | -6.7 | 29.3* | -2.8 | BODIPY interf DR=>122
COC(=O)C1=CN(c2ccc(N3CCOCC3)cc2)C(N)=C(C#N)C1c1cccc(OC)c1OC (stereo unspecified) | 20.0 | · | · | 20.1* | -2.7 | -4.9 | -20.5
O=[N+]([O-])c1ccc(Cl)c2cccnc12 | -1.4 | ? | -2.3 | 2.9 | 18.7 | · | ·
COC(=O)c1ccc(NC(=O)CCN2CCOCC2)cc1 | -5.1 | -3.1 | -0.5 | 22.0* | 14.4 | -11.4 | -4.5
COc1ccc2c(c1)OC[C@H]1[C@H]2N2C(=O)c3cc(OC)ccc3NC(=O)[C@@]2(C)[C@H]1c1ccccc1 | 13.5 | · | · | 37.3* | -2.9 | 27.2* | -18.6
O=[N+]([O-])c1ccc(N/N=C2\CC3CC=CC23)c([N+](=O)[O-])c1 (stereo unspecified) | 3.0 | -21.3 | 9.1 | 1.8 | 1.8 | · | ·
CCCOc1ccc(C(=O)NNC(=S)NC(=O)c2ccccc2[N+](=O)[O-])cc1 | 9.2 | -2.4 | 78.2* | 21.2* | -4.8 | 31.1* | -4.0
COc1ccc(CN2C(=O)CCC2(C)c2nnnn2Cc2ccccc2)cc1 (stereo unspecified) | 3.8 | · | · | 14.1 | -14.2 | · | ·
O=C(NNC(=S)NC(=O)c1ccccc1)c1cccc([N+](=O)[O-])c1 | -3.7 | -11.1 | ? | 24.7* | 1.0 | 25.4* | -0.6
O=C(OCc1ccccc1)N1CCC2CC1c1ccc(N3CCNCC3)cc12 (stereo unspecified) | 6.6 | · | · | 30.9* | 10.1 | -3.8 | -34.9
O=C1c2ccccc2C(=O)c2[nH]cnc21 | 2.8 | 33.1 | 12.4 | -3.1 | 0.9 | · | ·
O=C(CN1C(=O)S/C(=C/c2ccc(N3CCOCC3)cc2)C1=O)N1CCOCC1 | -4.4 | 0.1 | 1.0 | 21.9* | 4.6 | -6.0 | -11.7
COc1ccc2c(c1)OC[C@H]1[C@H]2N2C(=O)c3cc(F)ccc3NC(=O)[C@@]2(C)[C@H]1c1ccccc1 | -4.2 | · | · | 34.6* | 0.9 | 7.0 | -4.4
CCn1c(/C=C/c2c(C)n(CC)c3ccccc23)nc2ccccc2c1=O | 6.2 | -32.7 | -0.5 | 23.9* | 7.5 | 0.4 | -8.6
SMILES | ASAP1 GAP inh | Calb FLC | SKKanGAS inh | sPLA2-III inh | ARFGAP1 inhibitor | sPLA2 confirm | 535nm interf | others
Oc1ccc(/C=C/c2ccccc2F)c2cccnc12 | · | · | · | 27.5* | · | 5.7 | 9.6*
CC1(c2nnnn2Cc2ccccc2)CCCC(=O)N1Cc1cccs1 (stereo unspecified) | · | · | · | -1.1 | · | · | ·
COc1ccc(NC(=S)NC(=O)c2cccnc2)cc1 | 4.0 | 1.4 | 4.3 | 16.7 | -0.7 | · | ·
C=CCNC(=O)NC[C@@]1(C(=O)OC)CC(=O)N(C)[C@@H]1c1ccccc1 | · | · | · | 0.8 | · | · | ·
Cc1cc(C)n(CCNC(=O)[C@H]2O[C@@H](n3cnc4c(N)ncnc43)[C@H](O)[C@@H]2O)n1 | 4.1 | · | · | 7.4 | 0.6 | · | ·
OC(c1ccccc1)c1ncc(-c2ccc(C(F)(F)F)cc2)[nH]1 (stereo unspecified) | -15.4 | · | · | -5.3 | -7.3 | · | ·
COc1ccc(NC(=S)N2CCN(c3ccc4c(c3)C3CCN(C(=O)OCc5ccccc5)C4C3)CC2)c(OC)c1 (stereo unspecified) | 5.9 | · | · | 24.7* | 6.5 | 4.5 | -21.8
Cc1c(Cl)ccc2sc(NC(=O)CN3C(=O)c4ccccc4C3=O)nc12 | 3.6 | -4.5 | -5.6 | 19.5* | 5.3 | -0.2 | -7.7
COC(=O)[C@]12C[C@H](CC(=O)N3CCSCC3)C(=O)N(CCc3ccc(OC)c(OC)c3)C1=C[C@H](C1CCCC1)O[C@@H]2C | · | · | · | 4.2 | · | · | ·
CCOC(=O)c1cc2sccc2n1CC(=O)Nc1ccc(OC)cc1OC | 4.0 | 5.0 | 0.3 | 20.9* | 4.6 | -25.4 | -17.9
CCCn1c(=O)c(C(=O)NCc2ccccc2)c(O)c2ccccc21 | -10.6 | -21.0 | 12.6 | -4.6 | -7.7 | · | ·
Cc1cc(C(=O)NNC(=S)Nc2ccccc2)nn1C | -1.4 | 7.6 | 0.1 | 28.6* | 0.8 | 23.1* | -0.4
CCOC(=O)C1(C)CCCCCN1C(=O)c1ccc(N(C)C)cc1 (stereo unspecified) | 1.6 | · | · | 19.4* | 11.8 | -3.6 | -7.7
CCC(CC)COC(=O)C1=C(C)NC(=O)NC1c1ccc(N(C)C)cc1 (stereo unspecified) | -8.3 | 6.1 | -4.4 | 23.5* | -4.4 | 23.0* | -6.5
CCOC(=O)CC[C@@H]1CC[C@]2(CCCN(C(=O)C3CCCCC3)C2)O1 | · | · | · | 12.4 | · | · | ·
O=C(Cc1ccccc1)N1CCC(Oc2cccnc2)CC1 | · | · | · | 2.5 | · | · | ·
O=C(OCC#CCSc1nnc(-c2cccc3ccccc23)o1)C1CC1 | · | · | · | -24.1 | · | · | ·
CCOc1ccc(NC(=O)c2sc3nc4n(c(=O)c3c2C)CCC4)cc1 | -6.1 | 14.6 | 7.6 | -0.8 | 3.0 | · | ·
O=C(CCc1ccccc1)N[C@H]1[C@H](OC(=O)c2ccc3ccccc3n2)CCC[C@@]12C(=O)N(Cc1ccccc1)c1ccccc12 | · | · | · | -11.0 | · | · | ·
